The source made the active and inactive calls.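 How the source made its calls, unless noted: active means viability loss from added drug above about 55%, and viability with drug at most 40%, in both replicates (limit read from the data, passing the limit was not always enough); inconclusive means both conditions met in only one replicate; inactive means neither replicate meets both conditions.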

Usually viability stands for a read-out of living cells in per cent, often relative to untreated cells. Usually inhibition stands for the relative decrease from the control value, in per cent.

Test [1] in a line: Her2 expression decrease, cell viability multiplex – SKBR3 breast tumor cells, AlphaScreen, ATP viability, primary screen (AID 461;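 active means Her2 level under about 52% in both replicate screens, with viability over 70% of control, limit read from the data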;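 on Her2 level: lower value means less Her2 protein in the cells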;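 on viability: percent of carrier control wells set as 100% viability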). The conditions noted are these: SKBR3 Her2 protein level, 18-24 h, measured here: SKBR3 viability, ATP luminescence, at 10 µM. (In general: Alpha assays give light when donor and acceptor beads are brought close together.)
The target of test [2] is Receptor tyrosine-protein kinase erbB-2 (Homo sapiens) (UniProt P04626). The test is described as above. The conditions noted are these: 18-24 h, at 10 µM, stronger effect = lower value.
A short description of test [3]: reduced viability of SK-BR-3 breast cancer cells – cell-based, 24 h, human, pilot screen (AID 572;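 active means viability at or below 10% of carrier control in both of two separate runs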;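 further: compound exposure lasted between 18 and 24 h rather than exactly 24 h; 100% = carrier-treated control wells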). The conditions noted are these: SK-BR-3 viability, CellTiter-Glo luminescence, at 10 µM, stronger effect = lower value. A general note: Cellular ATP, detected with luciferase, serves as a proxy for viable cell number.
A short description of test [4]: HUVEC growth inhibition – cell-based, human, primary screen (AID 575;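 active means viability at or below 30% in both replicate assays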;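 further: 100% = median of untreated cell wells with 0.1% DMSO on each plate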). The conditions noted are these: HUVEC proliferation, CellTiter-Glo luminescence, 72 h; at 10 µM; stronger effect = lower value. The method, boiled down:
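system = HUVEC primary cells | amount = 1250 cells/well | buffer or medium = supplemented EBM, 2% fetal bovine serum | dosing = single-point 10 µM, DMSO 0.1% final | times = 72 h compound incubation | detection = CTG luminescence | read-out = % viability relative to median vehicle-well signal on each plate | control set = vehicle and MePR control wells | format = collagen-coated 384-well format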

Test [5] can be described thus: H69AR cell proliferation blockers – human, duplicate replicates, primary screen (AID 580;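 active means viability at or under a set limit in both replicates, limit being median viability minus 3 SD, cut at about 48% in these data, passing the limit was not always enough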;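 further: 100% = mean luminescence of untreated wells and 0% = no signal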). The conditions noted are these: H69AR lung tumor cells viability, ATP luminescence, 72 h; at 10 µM; stronger effect = lower value.
The nature of test [6]: MRP1 drug-resistance reversers in H69AR cells – cell-based, doxorubicin co-treatment, pilot screen (AID 601). The conditions noted are these: CellTiter-Glo, 72 h, at 10 µM; for differential viability (reversal): stronger effect = higher value.
Test [7] can be described thus: yeast transport mutant growth inhibition pilot in 384-well plates, post-Golgi transport modulator project (AID 636; in the data active means inhibition above about 31%). The conditions noted are these: absorbance 615 nm, about 18 h, stronger effect = higher value.
A short description of test [8]: growth suppression of yeast trafficking mutant, preliminary HTS, modulators of trafficking downstream of Golgi apparatus project, 1536-format plate, OD 615 nm (AID 637; in the data active means inhibition above about 30%). The following applies: yeast transport mutant growth, absorbance 615 nm, 18 h; stronger effect = higher value.
The mark [9] stands for this setting: H69AR cells + 2 uM doxorubicin, measured here: viability with 2 uM doxorubicin, stronger effect = lower value.
Where [10] appears, read: H69AR cells, compound alone cytotoxicity.

Receptor tyrosine-protein kinase erbB-2 (Homo sapiens), sequence (P04626 whole entry, looked up): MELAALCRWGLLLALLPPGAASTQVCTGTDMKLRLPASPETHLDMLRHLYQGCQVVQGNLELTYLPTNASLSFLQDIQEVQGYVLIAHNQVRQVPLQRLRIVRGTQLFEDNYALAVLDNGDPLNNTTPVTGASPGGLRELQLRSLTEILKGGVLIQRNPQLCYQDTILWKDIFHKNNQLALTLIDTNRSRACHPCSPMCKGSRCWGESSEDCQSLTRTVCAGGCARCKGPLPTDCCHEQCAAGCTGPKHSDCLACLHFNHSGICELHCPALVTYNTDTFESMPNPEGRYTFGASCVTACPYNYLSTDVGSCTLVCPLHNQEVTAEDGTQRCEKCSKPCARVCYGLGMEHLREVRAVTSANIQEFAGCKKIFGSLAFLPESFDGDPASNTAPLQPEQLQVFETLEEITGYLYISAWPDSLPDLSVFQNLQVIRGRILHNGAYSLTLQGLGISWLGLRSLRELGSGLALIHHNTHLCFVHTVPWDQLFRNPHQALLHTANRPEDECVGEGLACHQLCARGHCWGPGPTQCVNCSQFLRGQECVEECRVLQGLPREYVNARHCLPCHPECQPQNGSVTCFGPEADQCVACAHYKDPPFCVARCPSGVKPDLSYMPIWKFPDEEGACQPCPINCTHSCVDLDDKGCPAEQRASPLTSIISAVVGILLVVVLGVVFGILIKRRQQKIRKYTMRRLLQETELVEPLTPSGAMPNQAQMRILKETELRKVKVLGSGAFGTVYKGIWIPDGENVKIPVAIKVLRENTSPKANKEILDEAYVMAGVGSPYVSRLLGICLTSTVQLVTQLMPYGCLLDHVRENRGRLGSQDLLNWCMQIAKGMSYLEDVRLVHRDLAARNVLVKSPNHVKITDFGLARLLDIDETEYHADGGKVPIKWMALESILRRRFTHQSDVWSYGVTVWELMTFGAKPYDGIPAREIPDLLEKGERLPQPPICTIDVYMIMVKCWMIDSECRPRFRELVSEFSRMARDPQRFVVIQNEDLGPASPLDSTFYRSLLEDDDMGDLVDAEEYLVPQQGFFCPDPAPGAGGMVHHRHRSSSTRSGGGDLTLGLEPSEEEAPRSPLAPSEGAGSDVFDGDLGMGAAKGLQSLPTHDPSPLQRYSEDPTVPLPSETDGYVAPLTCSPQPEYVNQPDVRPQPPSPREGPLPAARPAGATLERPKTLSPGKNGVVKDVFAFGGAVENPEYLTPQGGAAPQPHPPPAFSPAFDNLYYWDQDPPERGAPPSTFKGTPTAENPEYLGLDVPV

Take `C=CCOc1nc2c(c(=O)n(C)c(=O)n2C)n1Cc1c(Cl)cccc1Cl`: the viability in test [1] was 97.5%; in test [3], 97.5% (inactive); in test [4], 94.9% (inactive); in test [5], 80.4% (inactive); in test [6] (setting [9]), 18.3%; in test [6] (setting [10]), 80.4%. In addition, the Her2 level in test [2] is 83% (inactive). In addition, in test [6] (H69AR cells + 2 uM doxorubicin), the differential viability (reversal) was 62% (active). Further, the results for the inhibition in test [7] and in test [8] were -3.92% (inactive) and 11.9% (inactive), respectively.
Regarding `Cn1c(SCc2cccc3ccccc23)nnc1-c1ccco1`, the viability in test [1] is 76%; in test [3] it was 76% (inactive); in test [4] it was 126% (inactive); in test [5], 92.4% (inactive); in test [6] (setting [9]), 84.5%; in test [6] (setting [10]), 92.4%. Besides, the Her2 level in test [2] is 98.5% (inactive). Further, in test [6] (H69AR cells + 2 uM doxorubicin), the differential viability (reversal) was 7.87% (inactive). In addition, the figures for the inhibition in test [7] and in test [8] were -0.93% (inactive) and -6.94% (inactive), respectively.
Consider `COc1cccc(CNC(=O)C2CCN(c3cnccn3)CC2)c1`, for which the viability was 87.5% in test [1]; 87.5% (inactive) in test [3]; 88.4% (inactive) in test [4]; 96.2% (inactive) in test [5]; 87.3% in test [6] (setting [9]); 96.2% in test [6] (setting [10]). The Her2 level in test [2] is 118% (inactive). Also, in test [6] (H69AR cells + 2 uM doxorubicin), the differential viability (reversal) was 8.93% (inactive). Also, the inhibition in test [7] was -4.67% (inactive); in test [8] it was 16.8% (inactive).
Take `c1ccc2ncc(-n3cnnn3)cc2c1`: the viability in test [1] is 99.5%; in test [3] it was 99.5% (inactive); in test [4], 83.2% (inactive); in test [5], 94% (inactive); in test [6] (setting [9]) it was 87.9%; in test [6] (setting [10]), 94%. In addition, the Her2 level in test [2] is 105% (inactive). The differential viability (reversal) in test [6] (H69AR cells + 2 uM doxorubicin) is 6.05% (inactive). Moreover, the inhibition in test [7] was -3.24% (inactive); in test [8], 5.74% (inactive).
With `COc1ccc2c(-c3cccnc3)cc(=O)[nH]c2c1`, the viability is 116% in test [1]; 116% (inactive) in test [3]; 87.2% (inactive) in test [4]; 96% (inactive) in test [5]; 87.2% in test [6] (setting [9]); 96% in test [6] (setting [10]). Besides, the Her2 level in test [2] is 93.5% (inactive). Besides, the differential viability (reversal) in test [6] (H69AR cells + 2 uM doxorubicin) is 8.77% (inactive). For the same molecule, the inhibition is -6.4% (inactive) in test [7] and 4.43% (inactive) in test [8].
For the molecule `CC(C(=O)N1CCCCC1)n1sc2ccccc2c1=O` (stereo not given), the viability in test [1] is 119%; in test [3], 119% (inactive); in test [4] it was 88% (inactive); in test [5] it was 87.4% (inactive); in test [6] (setting [9]), 84.3%; in test [6] (setting [10]), 87.4%. The Her2 level in test [2] is 102% (inactive). The differential viability (reversal) in test [6] (H69AR cells + 2 uM doxorubicin) was 3.18% (inactive). Moreover, the inhibition in test [7] was -1.71% (inactive); in test [8] it was 11.4% (inactive).
Consider `Cn1c(=O)c2ncn(CC(=O)NCCOc3ccc(C(C)(C)C)cc3)c2n(C)c1=O`, for which the viability in test [1] is 96.5%; in test [3], 96.5% (inactive); in test [4], 100% (inactive); in test [5] it was 76.2% (inactive); in test [6] (setting [9]), 93.8%; in test [6] (setting [10]), 76.2%. In test [2], the Her2 level is 110% (inactive). Besides, in test [6] (H69AR cells + 2 uM doxorubicin), the differential viability (reversal) was -17.6% (inactive). The inhibition in test [7] was -5.45% (inactive); in test [8], -6.03% (inactive).
For `COCCN(C(=O)CCC(=O)Nc1ccccn1)C(C(=O)NC1CCCC1)c1ccc(OC)cc1` (stereo not given), the viability in test [1] was 106%; in test [3], 106% (inactive); in test [4], 94.6% (inactive); in test [5] it was 111% (inactive); in test [6] (setting [9]), 96.3%; in test [6] (setting [10]), 111%. In addition, the Her2 level in test [2] is 105% (inactive). For the same molecule, in test [6] (H69AR cells + 2 uM doxorubicin), the differential viability (reversal) was 14.3% (inactive). In addition, the figures for the inhibition in test [7] and in test [8] were 2.57% (inactive) and -0.49% (inactive), respectively.
On to `O=C(COC(=O)C1CC1)c1c[nH]c2ccccc12`, for which the viability in test [1] is 93.5%; in test [3] it was 93.5% (inactive); in test [4], 105% (inactive); in test [5] it was 115% (inactive); in test [6] (setting [9]), 100%; in test [6] (setting [10]) it was 115%. Moreover, the Her2 level in test [2] was 107% (inactive). The differential viability (reversal) in test [6] (H69AR cells + 2 uM doxorubicin) is 14.9% (inactive). Further, the figures for the inhibition in test [7] and in test [8] were 3.24% (inactive) and -11.3% (inactive), respectively.
As to `COc1cc(C(=O)N2CCN(C(=O)CC(C)C)CC2)cc(OC)c1OC`, the viability is 93.5% in test [1]; 93.5% (inactive) in test [3]; 101% (inactive) in test [4]; 91.3% (inactive) in test [5]; 97.9% in test [6] (setting [9]); 91.3% in test [6] (setting [10]). In addition, the Her2 level in test [2] is 106% (inactive). In addition, the differential viability (reversal) in test [6] (H69AR cells + 2 uM doxorubicin) is -6.59% (inactive). The inhibition was 2.63% (inactive) in test [7] and 13.2% (inactive) in test [8].
For the molecule `OCc1cn(-c2ccccc2)nc1-c1ccc2c(c1)OCCO2`, the viability is 93% in test [1]; 93% (inactive) in test [3]; 70.5% (inactive) in test [4]; 83.9% (inactive) in test [5]; 88.3% in test [6] (setting [9]); 83.9% in test [6] (setting [10]). In addition, the Her2 level in test [2] was 102% (inactive). Also, the differential viability (reversal) in test [6] (H69AR cells + 2 uM doxorubicin) was -4.38% (inactive). The results for the inhibition in test [7] and in test [8] were -7.95% (inactive) and -4.44% (inactive), respectively.
With `CC(C(=O)OCn1nnc2ccccc2c1=O)N1C(=O)c2ccccc2C1=O` (stereo not given), the viability was 110% in test [1]; 110% (inactive) in test [3]; 93.9% (inactive) in test [4]; 86.6% (inactive) in test [5]; 108% in test [6] (setting [9]); 86.6% in test [6] (setting [10]). Besides, the Her2 level in test [2] is 100% (inactive). Further, in test [6] (H69AR cells + 2 uM doxorubicin), the differential viability (reversal) was -21% (inactive). For the same molecule, the results for the inhibition in test [7] and in test [8] were -1.45% (inactive) and 30.2% (active), respectively.
`C=COC(=O)CSc1snc(SCC(=O)OC)c1C#N`: the viability is 85.5% in test [1]; 85.5% (inactive) in test [3]; 66.2% (inactive) in test [4]; 98.9% (inactive) in test [5]; 95.9% in test [6] (setting [9]); 98.9% in test [6] (setting [10]). Besides, the Her2 level in test [2] was 92.5% (inactive). In addition, the differential viability (reversal) in test [6] (H69AR cells + 2 uM doxorubicin) is 3.02% (inactive). Besides, the inhibition in test [7] was -5.89% (inactive); in test [8], 6.98% (inactive).
For `O=c1[nH]c(N2CCc3ccccc32)nc2c1CCCC2`, the viability in test [1] was 125%; in test [3], 125% (inactive); in test [4], 101% (inactive); in test [5] it was 104% (inactive); in test [6] (setting [9]), 81.8%; in test [6] (setting [10]), 104%. Also, in test [2], the Her2 level is 104% (inactive). Also, the differential viability (reversal) in test [6] (H69AR cells + 2 uM doxorubicin) is 21.9% (inactive). The inhibition in test [7] is -1.87% (inactive); in test [8] it was -1.45% (inactive).
As to `CCn1c(SCC(=O)NCc2ccco2)nc2c(c1=O)SC(C)C2` (stereo not given), the viability is 95% in test [1]; 95% (inactive) in test [3]; 103% (inactive) in test [4]; 91.3% (inactive) in test [5]; 91.7% in test [6] (setting [9]); 91.3% in test [6] (setting [10]). Moreover, the Her2 level in test [2] is 91% (inactive). The differential viability (reversal) in test [6] (H69AR cells + 2 uM doxorubicin) was -0.41% (inactive). The inhibition in test [7] is -4.4% (inactive); in test [8] it was -0.98% (inactive).

(Values after PubChem BioAssay.)
